Measurements reported in ChEMBL document CHEMBL4152387, “Discovery of a Potent Grp94 Selective Inhibitor with Anti-Inflammatory Efficacy in a Mouse Model of Ulcerative Colitis” (J Med Chem, 2018).
Calls of active or inactive are those of the source. No cut-off for these calls is given here.

Columns and labels:
Canis lupus familiaris [1] = species on record: Canis lupus familiaris; assay: Inhibition of FITC-geldanamycin binding to dog GST-tagged GRP94 N41 deletion mutant (69 to 337 residues) expressed in Escherichia coli BL21star (DE3) at 100 uM after 4 hrs by FP assay relative to control
[2] = Binding affinity to dog His-tagged biotinylated GRP94 N41 deletion mutant (69 to 337 residues) expressed in Escherichia coli BL21star (DE3) by biolayer interferometry; set-up: species or system Canis lupus familiaris
Method in brief: (§1)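 His-tagged Grp94N biotinylated at one molar ratio in PBS pH 7.4, dialysed overnight, loaded at 400 nM on streptavidin biosensors after 10 min prewetting in PBS, 0.05% BSA, 0.01% Tween-20. Four compound concentrations in this buffer tested; binding recorded at 30 °C by biolayer interferometry.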

[3] = target: T1, Heat shock protein HSP 90-alpha (Homo sapiens, UniProt P07900); assay: Binding affinity to human His-tagged HSP90alpha N-terminal domain (1 to 236 residues) expressed in Escherichia coli BL21star (DE3) by biolayer interferometry
Method in brief: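 His-tagged Hsp90N biotinylated in PBS pH 7.4 (one molar ratio), dialysed overnight, immobilized at 400 nM on streptavidin sensors; kinetics buffer PBS, 0.05% BSA, 0.01% Tween-20; four compound concentrations; 30 °C biolayer interferometry.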

Endoplasmin = Endoplasmin (Homo sapiens, UniProt P14625); assay: Inhibition of GRP94 in human PANC1 cells assessed as down-regulation of integrin alphaL levels after 36 hrs by Western blot analysis; type: cell-based
Sequence of Endoplasmin (P14625 whole entry): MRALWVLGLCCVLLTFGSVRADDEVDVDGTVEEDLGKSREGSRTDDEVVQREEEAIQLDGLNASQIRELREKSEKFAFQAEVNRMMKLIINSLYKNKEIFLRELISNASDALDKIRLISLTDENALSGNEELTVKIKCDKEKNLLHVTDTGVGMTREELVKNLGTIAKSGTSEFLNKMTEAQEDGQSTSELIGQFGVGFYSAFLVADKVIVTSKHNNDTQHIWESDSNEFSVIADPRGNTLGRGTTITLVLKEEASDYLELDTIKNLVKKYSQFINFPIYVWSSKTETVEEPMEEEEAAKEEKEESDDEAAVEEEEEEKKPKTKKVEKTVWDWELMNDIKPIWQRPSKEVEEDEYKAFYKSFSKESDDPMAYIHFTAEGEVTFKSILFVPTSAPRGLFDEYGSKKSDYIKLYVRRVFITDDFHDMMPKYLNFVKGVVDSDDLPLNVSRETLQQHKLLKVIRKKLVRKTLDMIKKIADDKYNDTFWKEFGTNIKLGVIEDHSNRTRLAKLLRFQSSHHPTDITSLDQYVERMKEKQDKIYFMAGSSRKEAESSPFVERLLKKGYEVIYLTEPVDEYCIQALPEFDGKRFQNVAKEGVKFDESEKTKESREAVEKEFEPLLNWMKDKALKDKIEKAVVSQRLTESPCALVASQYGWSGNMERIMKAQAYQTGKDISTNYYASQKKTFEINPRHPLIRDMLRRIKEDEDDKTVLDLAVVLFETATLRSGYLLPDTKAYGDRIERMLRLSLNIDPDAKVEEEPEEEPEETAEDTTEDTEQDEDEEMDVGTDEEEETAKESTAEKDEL
Method in brief: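 Panc-1 cells treated 36 h at indicated concentrations; cell surface protein extracted with a membrane-fractionation kit; Western blot for integrin α2 and αL with β-actin loading control, infrared fluorescent secondary detection.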

[4] = target: T1, Heat shock protein HSP 90-alpha; assay: Inhibition of HSP90alpha in human PANC1 cells assessed as akt degradation at 1 to 5 uM after 36 hrs by Western blot analysis; type: cell-based
Method in brief: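 Panc-1 cells treated 36 h; total protein lysate with protease/phosphatase inhibitors; equal protein by BCA on SDS-PAGE, PVDF, Western blot for Hsp70 and Akt, β-actin loading control; AT13387 reference.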

Mus musculus [5] = assay: Anti-inflammatory activity in C57BL/6 mouse model of DSS-induced ulcerative colitis assessed reduction in body weight loss at 10 to 30 mg/kg, ip qd co-administrated with DSS measured until day 7 post dose; type: functional, organism-based
Method in brief: (§2)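 Male C57BL/6 mice (20−22 g), n = 8 per group, 3% DSS in drinking water for 7 days with ip qd dosing at 10 or 30 mg/kg; vehicle for normal and disease controls. Body weight, stool consistency and rectal bleeding recorded daily; DAI scored from weight loss, stool consistency and stool blood.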

Mus musculus [6] = assay: Anti-inflammatory activity in C57BL/6 mouse model of DSS-induced ulcerative colitis assessed reduction in disease activity index at 10 to 30 mg/kg, ip qd co-administrated with DSS measured until day 7 post dose; type: functional, organism-based; method in brief: as §2
Mus musculus [7] = assay: Anti-inflammatory activity in ip dosed C57BL/6 mouse model of DSS-induced ulcerative colitis assessed reduction in IL6 levels in serum co-administrated once daily with DSS measured on day 7 post dose by ELISA; type: functional, organism-based
Method in brief: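 DSS colitis in male C57BL/6 mice (3% DSS in water, 7 days, ip qd co-dosing, vehicle controls). Serum and colons taken at sacrifice on day 7; colon homogenate supernatants and serum assayed for mouse TNFα and IL-6 by ELISA kits; n = 5 samples per group.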

Mus musculus [8] = assay: Anti-inflammatory activity in C57BL/6 mouse model of DSS-induced ulcerative colitis assessed reduction in TLR9 expression in colonic tissues at 10 to 30 mg/kg, ip qd co-administrated with DSS measured on day 7 post dose; type: functional, organism-based
Method in brief: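 DSS colitis in male C57BL/6 mice (3% DSS, 7 days, ip qd 10 or 30 mg/kg, vehicle controls); colons flash-frozen at day 7, homogenized in lysis buffer with protease/phosphatase inhibitors. Equal protein by BCA run on SDS-PAGE, PVDF, 1% BSA block, primary antibodies 37 °C 1 h then 4 °C overnight, DyLight 800 secondary, infrared scan; β-actin loading control.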

Mus musculus [9] = assay: Subacute toxicity in C57BL/6 mouse assessed as body weight loss at 30 to 90 mg/kg, ip qd for 2 weeks measured every other day; type: organism-based; details: in vivo, 336 h
Mus musculus [10] = assay: Subacute toxicity in C57BL/6 mouse assessed as behavioral abnormalities at 30 to 90 mg/kg, ip qd for 2 weeks; type: organism-based; details: in vivo, 336 h
Mus musculus [11] = assay: Subacute toxicity in C57BL/6 mouse assessed as effect on heart at 30 to 90 mg/kg, ip qd for 2 weeks by hematoxylin and eosin staining analysis; type: organism-based; details: in vivo, 336 h
Mus musculus [12] = assay: Subacute toxicity in C57BL/6 mouse assessed as effect on liver at 30 to 90 mg/kg, ip qd for 2 weeks by hematoxylin and eosin staining analysis; type: organism-based; details: in vivo, 336 h
Canis lupus familiaris [13] = species on record: Canis lupus familiaris; assay: Binding affinity to dog GST-tagged GRP94 N41 deletion mutant (69 to 337 residues) expressed in Escherichia coli BL21star (DE3) at 40 uM by NMR based CPMG assay
Canis lupus familiaris [14] = species on record: Canis lupus familiaris; assay: Binding affinity to dog His-tagged biotinylated GRP94 N41 deletion mutant (69 to 337 residues) expressed in Escherichia coli BL21star (DE3) assessed as association constant by biolayer interferometry; method in brief: as §1
[15] = target: T1, Heat shock protein HSP 90-alpha; assay: Binding affinity to human His-tagged HSP90alpha N-terminal domain (1 to 236 residues) expressed in Escherichia coli BL21star (DE3) association constant by biolayer interferometry; details: read-out: K
Method in brief: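 Biotinylated His-tagged N-terminal protein, labelled in PBS pH 7.4 at one molar ratio with excess biotin removed by overnight dialysis, was loaded at 400 nM final onto streptavidin biosensors pre-wetted 10 min in kinetics buffer (PBS, 0.05% BSA, 0.01% Tween-20). Four compound concentrations in kinetics buffer were then tested for binding, with all data collected at 30 °C.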

Compound: CC(C)c1ccc(-c2ccc(N[C@H]3CC[C@H](O)CC3)c(C(N)=O)c2)cc1
- inhibition (Canis lupus familiaris [1]): 100%
- Kd [2]: 0.0196 µM
- Kd [3]: 20.6 µM
- inhibition (Endoplasmin): Dose-dependent effect
- inhibition (INH) [4]: Not Active
- Activity (Mus musculus [5]): Active
- Activity (Mus musculus [6]): Active
- Activity (Mus musculus [7]): Dose-dependent effect
- Activity (Mus musculus [8]): Active
- Activity (Mus musculus [9]): Non-Toxic
- Activity (Mus musculus [10]): Non-Toxic
- Activity (Mus musculus [11]): Non-Toxic
- Activity (Mus musculus [12]): Non-Toxic
- Activity (Canis lupus familiaris [13]): Active
- K (Canis lupus familiaris [14]): 6.38 ×10⁵ /M/s
- kon [15]: 1680 M⁻¹ s⁻¹
